ChEMBL document CHEMBL2401667, “Synthesis of N-substituted acyclic β-amino acids and their investigation as GABA uptake inhibitors” (Eur J Med Chem, 2013)

Key:
GABA transporter 3 = molecular target: T1, GABA transporter 3 (Mus musculus, UniProt P31649); experiment: Inhibition of GABA uptake at murine GAT-2 expressed in HEK293 cells; type: cell-based
T1 sequence (P31649 whole entry): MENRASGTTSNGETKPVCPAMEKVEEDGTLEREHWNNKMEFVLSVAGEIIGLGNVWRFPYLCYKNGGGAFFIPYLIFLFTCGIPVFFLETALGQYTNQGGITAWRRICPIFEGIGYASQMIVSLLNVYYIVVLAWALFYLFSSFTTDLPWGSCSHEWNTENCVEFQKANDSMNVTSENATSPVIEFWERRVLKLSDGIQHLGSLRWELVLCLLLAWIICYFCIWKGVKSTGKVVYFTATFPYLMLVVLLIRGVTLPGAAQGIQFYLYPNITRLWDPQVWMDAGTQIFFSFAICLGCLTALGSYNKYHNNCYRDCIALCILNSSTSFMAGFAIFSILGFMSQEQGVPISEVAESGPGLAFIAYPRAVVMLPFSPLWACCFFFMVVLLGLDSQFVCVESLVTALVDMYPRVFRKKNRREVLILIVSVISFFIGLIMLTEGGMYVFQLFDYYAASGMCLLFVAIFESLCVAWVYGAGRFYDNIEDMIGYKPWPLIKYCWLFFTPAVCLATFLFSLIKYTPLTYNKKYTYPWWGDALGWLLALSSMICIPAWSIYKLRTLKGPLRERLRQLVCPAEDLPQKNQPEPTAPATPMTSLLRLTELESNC

[1] = molecular target: Sodium- and chloride-dependent GABA transporter 1 (Mus musculus, UniProt P31648); experiment: Inhibition of GABA uptake at murine GAT-1 expressed in HEK293 cells; type: cell-based
[2] = molecular target: T2, GABA transporter 2 (Mus musculus) (UniProt P31651); experiment: Remaining GABA uptake at murine BGT-1 expressed in HEK293 cells at 100 uM relative to control
T2 sequence (whole entry): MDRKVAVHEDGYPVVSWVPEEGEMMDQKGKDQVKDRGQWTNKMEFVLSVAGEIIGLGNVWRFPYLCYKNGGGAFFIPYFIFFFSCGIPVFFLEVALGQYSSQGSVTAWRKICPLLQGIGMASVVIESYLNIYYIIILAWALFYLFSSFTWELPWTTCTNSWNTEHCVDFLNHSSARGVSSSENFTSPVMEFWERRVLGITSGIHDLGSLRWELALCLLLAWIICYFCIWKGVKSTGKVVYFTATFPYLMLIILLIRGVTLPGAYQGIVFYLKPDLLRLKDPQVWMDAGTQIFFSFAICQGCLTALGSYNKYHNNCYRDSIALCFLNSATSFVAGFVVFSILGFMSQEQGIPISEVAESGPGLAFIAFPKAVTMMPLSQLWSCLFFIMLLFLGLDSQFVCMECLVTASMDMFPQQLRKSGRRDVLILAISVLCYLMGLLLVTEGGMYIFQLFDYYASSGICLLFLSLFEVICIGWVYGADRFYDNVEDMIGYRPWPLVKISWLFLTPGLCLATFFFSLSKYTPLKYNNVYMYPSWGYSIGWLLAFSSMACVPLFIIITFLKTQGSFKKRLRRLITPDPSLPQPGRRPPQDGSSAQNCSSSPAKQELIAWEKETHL

GABA transporter 4 = molecular target: T3, GABA transporter 4 (Mus musculus, UniProt P31650); experiment: Inhibition of GABA uptake at murine GAT-3 expressed in HEK293 cells; type: cell-based
T3 sequence (P31650 whole entry): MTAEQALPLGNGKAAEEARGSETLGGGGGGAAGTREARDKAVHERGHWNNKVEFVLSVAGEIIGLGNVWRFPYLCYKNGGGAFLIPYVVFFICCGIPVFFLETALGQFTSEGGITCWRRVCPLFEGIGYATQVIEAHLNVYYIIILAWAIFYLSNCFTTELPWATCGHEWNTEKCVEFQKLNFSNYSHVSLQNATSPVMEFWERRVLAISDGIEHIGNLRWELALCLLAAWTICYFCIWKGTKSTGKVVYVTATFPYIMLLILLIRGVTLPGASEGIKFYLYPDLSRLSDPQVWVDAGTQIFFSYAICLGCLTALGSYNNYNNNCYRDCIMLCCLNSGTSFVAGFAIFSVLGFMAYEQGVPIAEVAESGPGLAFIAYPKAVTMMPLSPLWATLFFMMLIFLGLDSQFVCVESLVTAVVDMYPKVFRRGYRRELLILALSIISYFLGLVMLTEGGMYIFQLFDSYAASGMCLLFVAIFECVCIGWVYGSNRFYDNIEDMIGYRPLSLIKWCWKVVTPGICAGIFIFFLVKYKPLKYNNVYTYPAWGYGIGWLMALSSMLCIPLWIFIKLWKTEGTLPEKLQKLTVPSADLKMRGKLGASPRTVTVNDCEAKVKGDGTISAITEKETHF

[3] = molecular target: T2, GABA transporter 2 (Mus musculus); experiment: Remaining GABA uptake at murine BGT-1 expressed in HEK293 cells at 1 mM relative to control
[4] = molecular target: T4, GABA transporter 3 (Mus musculus) (UniProt P31649); experiment: Remaining GABA uptake at murine GAT-2 expressed in HEK293 cells at 100 uM relative to control
T4 sequence (whole entry): T1 sequence (P31649 whole entry)

[5] = molecular target: Sodium- and chloride-dependent GABA transporter 1 (Mus musculus) (UniProt P31648); experiment: Remaining GABA uptake at murine GAT-1 expressed in HEK293 cells at 100 uM relative to control
GABA transporter 2 = molecular target: T5, GABA transporter 2 (Mus musculus, UniProt P31651); experiment: Inhibition of GABA uptake at murine BGT-1 expressed in HEK293 cells; type: cell-based
T5 sequence (P31651 whole entry): T2 sequence (whole entry)

[6] = Inhibition of GABA uptake at GAT-3 in porcine brain stem P2C fraction; set-up: species or system Sus scrofa
In short: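 Uptake assay on a P2C membrane preparation from porcine brainstem, which predominantly addresses the GAT3 subtype.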

[7] = Inhibition of GABA uptake at GAT-1 in porcine frontal cortex P2B fraction; type: tissue-based, Sus scrofa
In short: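 Uptake assay on a P2B membrane preparation from porcine frontal cortex, which predominantly addresses the GAT1 subtype.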

[8] = molecular target: Sodium- and chloride-dependent GABA transporter 1 (Homo sapiens, UniProt P30531); experiment: Inhibition of GABA uptake at GAT-1 (unknown origin)
Sodium- and chloride-dependent GABA transporter 1 (Homo sapiens, UniProt P30531), sequence (P30531 whole entry): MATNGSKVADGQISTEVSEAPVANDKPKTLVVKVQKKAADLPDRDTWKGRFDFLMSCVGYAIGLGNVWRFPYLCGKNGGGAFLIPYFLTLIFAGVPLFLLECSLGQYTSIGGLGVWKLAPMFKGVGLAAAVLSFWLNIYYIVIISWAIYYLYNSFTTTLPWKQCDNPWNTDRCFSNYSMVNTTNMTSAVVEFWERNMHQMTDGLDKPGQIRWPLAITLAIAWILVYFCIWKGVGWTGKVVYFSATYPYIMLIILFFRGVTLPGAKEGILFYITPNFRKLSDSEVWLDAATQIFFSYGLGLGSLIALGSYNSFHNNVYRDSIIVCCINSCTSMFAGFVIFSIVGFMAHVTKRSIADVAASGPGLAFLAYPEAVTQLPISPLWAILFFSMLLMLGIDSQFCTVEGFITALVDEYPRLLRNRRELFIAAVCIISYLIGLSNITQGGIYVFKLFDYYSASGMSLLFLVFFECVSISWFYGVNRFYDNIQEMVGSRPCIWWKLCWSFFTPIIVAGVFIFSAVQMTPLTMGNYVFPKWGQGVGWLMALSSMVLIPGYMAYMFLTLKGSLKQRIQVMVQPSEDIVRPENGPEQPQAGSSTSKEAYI

Compound	IC50 [1] [µM]	remaining GABA uptake [2] [%]	IC50 (GABA transporter 4) [µM]	remaining GABA uptake [4] [%]	further results
CC(CC(=O)O)NCCOCCN1c2ccccc2Sc2ccccc21 (racemic)	8.71	74			IC50 (GABA transporter 3): 40.7 µM
CC(CC(=O)O)NCCOCCN1c2ccccc2CCc2ccccc21 (racemic)	13.2		339		IC50 (GABA transporter 3): 214 µM; remaining GABA uptake [3]: 69%
COc1ccc(C(OCCNCCC(=O)O)(c2ccc(OC)cc2)c2ccc(OC)cc2)cc1		55	42.7	40	remaining GABA uptake [5]: 57%
CC(CC(=O)O)NCCC=C(c1ccccc1)c1ccccc1 (racemic)	4.57	86		82	
CC(CC(=O)O)NCCOCCN1c2ccccc2C=Cc2ccccc21 (racemic)	17.4	82		84	
COc1ccc(C(OCCNC(C)CC(=O)O)(c2ccc(OC)cc2)c2ccc(OC)cc2)cc1 (racemic)		73	33.9	48	remaining GABA uptake [5]: 114%
O=C(O)CCNCCOCCN1c2ccccc2CCc2ccccc21	20.4	85		55	
COc1ccc(C(OCCN2CCC[C@H](C(=O)O)C2)(c2ccc(OC)cc2)c2ccc(OC)cc2)cc1					IC50 (GABA transporter 2): 30.9 µM
Cl.O=C(O)CCNCCC=C(c1ccccc1)c1ccccc1					pIC50 [6]: 3.36; pIC50 [7]: 3.94
COc1ccc(C(/C=C/CN2CCC[C@H](C(=O)O)C2)(c2ccc(OC)cc2)c2ccc(OC)cc2)cc1	39.8				IC50 (GABA transporter 2): 38 µM
O=C(O)CCNCCOCCN1c2ccccc2Sc2ccccc21	35.5	88		50	
O=C(O)CCNCCOCCN1c2ccccc2C=Cc2ccccc21		85		87	remaining GABA uptake [5]: 56%
O=C(O)[C@@H]1CCCN(CCOCCN2c3ccccc3CCc3ccccc32)C1					IC50 [8]: 39.8 µM
COc1ccc(C(/C=C/CNCCC(=O)O)(c2ccc(OC)cc2)c2ccc(OC)cc2)cc1		47		94	remaining GABA uptake [5]: 77%
COc1ccc(C(/C=C/CNC(C)CC(=O)O)(c2ccc(OC)cc2)c2ccc(OC)cc2)cc1 (racemic)		47	60.3		IC50 (GABA transporter 3): 63.1 µM; remaining GABA uptake [5]: 52%
O=C(O)[C@@H]1CCCN(CCOCCN2c3ccccc3C=Cc3ccccc32)C1					IC50 [8]: 0.646 µM
O=C(O)[C@@H]1CCCN(CCOCCN2c3ccccc3Sc3ccccc32)C1					IC50 [8]: 0.309 µM
CC(N)CC(=O)O (racemic)	50.1		83.2		IC50 (GABA transporter 3): 46.8 µM; IC50 (GABA transporter 2): 813 µM
NCCC(=O)O [BETA-ALANINE]	2820		34.7		IC50 (GABA transporter 3): 21.9 µM; IC50 (GABA transporter 2): 331 µM
